The data set can be described thus: Toxicity liver stage against HepG2, at 10uM. Format: cell-based. The arrangement: test concentration 10 uM, cell line HepG2-A16-CD81EGFP. The note with it: human, HepG2-A16-CD81EGFP cells; read-out: INHIBITION
Summed up: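 Uninfected HepG2-A16-CD81EGFP cells, 3 × 10^3 per well, 1536-well, plated on prespotted compound at 10 μM final, parasite-free screening media added to match infected plates; puromycin 10 μM positive, DMSO 0.5% negative; run in parallel with 48 h PbLuc assay at 37 °C, 5% CO2; viability by CellTiter-Glo luminescence, normalized to controls.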
Turning to `CCN(CC)C1(Cc2cc(COC)on2)COC1`, the cytotoxicity at 10 µM is -2.45%.

For `Cc1nc(-c2ccc(S(=O)(=O)N3CCCCC3)cc2)co1`, the cytotoxicity at 10 µM is -2.5%. The value for `COCCn1cc(CC(=O)Nc2nc[nH]n2)c2ccccc21` was -0.145%. As to `COC1(CNC(=O)c2ccsc2)CCSC1` (configuration not stated), the cytotoxicity at 10 µM is -3.09%. The value for `Cc1cc(C(=O)N2CC[C@@H]3CN(CCC(C)C)S(=O)(=O)[C@@H]3CC2)no1` was 1.58%. Turning to `CN(C)CCOCC1CN(C(=O)c2cscn2)Cc2ccnn2C1` (configuration not stated), the cytotoxicity at 10 µM is 3.65%. For `O=C(NCC1CC1)C1CN(C(=O)c2ccnnc2)CC12CCOCC2` (configuration not stated) the value was 8.21%; for `Cn1cc(NC(=O)Cn2cc(-c3ccccc3)ncc2=O)cn1`, -3.43%; for `CCCn1cc(CN2CCOCC2c2[nH]ncc2C)cn1` (configuration not stated), 0.325%. For `CC(C)N1CC(C(=O)NCc2ccc(S(=O)(=O)N(C)C)cc2)CC1=O` (configuration not stated) the value was 4.44%. The value for `CCN(CC)c1ncc2c(O)nc(C3CCNCC3)cc2n1` was 14.7%; that for `COc1ccccc1NC(=O)C1(c2ccccc2)CCOCC1` was 7.59%; that for `COCC(=O)N1CCN(C)C(=O)C(Cc2ccc(-c3cccs3)cc2)C1` (configuration not stated) was 1.74%. `CC(=O)N1Cc2ccccc2OC2(CCN(C(=O)C3CCOC3)CC2)C1` (configuration not stated): the cytotoxicity at 10 µM was determined as 0.146%. Consider `O=C(Cc1cccc(O)c1)N1CCCC(O)(CN2CCOCC2)CC1` (configuration not stated), for which the cytotoxicity at 10 µM is -3.28%. The value for `O=C(Cc1ccc(F)c(F)c1)NC1COc2ccccc2C1=O` (configuration not stated) was 4.61%; that for `CC(C)(C)c1cc(NC(=O)CN(Cc2ccco2)Cc2cccs2)on1` was 11.2%.

For the compound `COc1ccc(COCC(O)CSc2ccc(NC(C)=O)cc2)cc1` (configuration not stated), the cytotoxicity at 10 µM stood at 8.22%. The value for `Cc1cc(C)n(CCCNC(=O)C2CCCO2)n1` (configuration not stated) was -11.5%.

For the compound `CCOCCN1CCN(CC(=O)NC2(C#N)CCCC2)CC1CC` (configuration not stated), the cytotoxicity at 10 µM amounted to 7.73%. `Cc1nc(C)c(C(=O)N2CCc3c(C)cccc32)o1`: the cytotoxicity at 10 µM is -2.28%.

`Cc1noc(C)c1CNC(=O)Nc1ccc(N2CCOC(C)C2)cc1` (configuration not stated): the cytotoxicity at 10 µM was -2.35%.

Regarding `CCOc1cc(CNC(=O)CNC(=O)CC2CCCCC2)ccn1`, the cytotoxicity at 10 µM is 6.81%. The value for `CN(C)c1ccc(C(=O)Nc2ccn(CCc3ccncc3)n2)cc1` was -4.59%; that for `CC(C)c1cnc(CN2CCCC(c3ccn[nH]3)C2)o1` (configuration not stated) was -4.01%. For `CN(C(=O)c1ccc(Cl)c(S(C)(=O)=O)c1)c1ccccc1` the value was -1.47%; for `COCCn1cc(C(=O)N2CCCC2c2cnn(C)c2)ccc1=O` (configuration not stated), 5.92%. With `CCCc1nnc(NC(=O)NC2CCOc3ccccc32)s1` (configuration not stated), the cytotoxicity at 10 µM stood at 3.72%. For `COc1ccc(NC(=O)N(CCO)Cc2ccsc2)c(OC)c1` the value was 12.2%; for `COc1ccc(C(C)NC(=O)NCCc2ccc(C)nc2)c(OC)c1` (configuration not stated), -1.74%; for `CC(=O)N1CCC(NC(=O)Cc2csc(C(C)(C)C)n2)CC1`, -8.41%. For `NC(=O)NC(=O)CCSCc1coc(-c2cccc(Cl)c2)n1` the value was -1.23%; for `Cc1ccc2c(c1)C(NCc1nccn1Cc1ccccc1)CCCO2` (configuration not stated), 1.26%. With `Cc1nc(CNC(C(=O)N2CCOCC2)C(C)C)oc1C` (configuration not stated), the cytotoxicity at 10 µM was -4.34%. Take `O=C(Nc1ccc(=O)n(Cc2ccccc2Cl)c1)C1CC1`: the cytotoxicity at 10 µM was -6.57%. For `CCCOc1ccc(Cl)cc1C(=O)N1CCC(n2cncn2)CC1` the value was 2.93%. The value for `CC(Cn1cccn1)NC(=O)NCCN1CCCCCC1=O` (configuration not stated) was 12.3%; that for `CCC(C)(NCc1nnc(C(C)(C)C)o1)c1nccs1` (configuration not stated) was 19.2%; that for `c1ccc(C2CN(CCc3ccncc3)CCO2)cc1` (configuration not stated) was -8.85%. For `Cc1csc(C(C)(C)NCC(=O)N2CCCC(C(F)(F)F)C2)n1` (configuration not stated) the value was 6.32%; for `Cc1c(C(C)NC(=O)Nc2ccc(F)c(F)c2)cnn1C` (configuration not stated), -46.8%. `Cn1cnc(-c2nc(C(=O)NC3CC3)c3ccccn23)c1`: the cytotoxicity at 10 µM is -114%. The value for `Cc1cc(NC(C)c2nnn[nH]2)n2nc(C)c(C)c2n1` (configuration not stated) was 9.4%. Take `Cn1nccc1NC(=O)c1cccc(CN2C[C@H]3CC[C@@H](C2)N3)c1`: the cytotoxicity at 10 µM is 6.56%. For the compound `O=C(NC1CCCC1)c1cc(Cn2cnc3ccccc32)on1`, the cytotoxicity at 10 µM worked out at 4.51%.

Take `CN(C)CCN1CC(C(=O)NCc2ccc(C#N)cc2)CC1=O` (configuration not stated): the cytotoxicity at 10 µM was -6.02%. In the case of `CC(C)c1nnsc1CNC(=O)C1CCN(C(C)C)CC1`, the cytotoxicity at 10 µM was -8.05%. On to `CC1(C)CC(CN2CCC3(CCC(=O)N(C4CCC4)C3)CC2)CCO1` (configuration not stated), for which the cytotoxicity at 10 µM was 0.986%. For `COc1nccnc1N1CCN(Cc2cccc(C)c2)C(=O)C1` the value was -0.408%; for `CCCc1nnc(NC2CCN(CCO)CC2)o1`, 8.35%. For `Cc1ncc(C(=O)N2CCCCC2c2nc3cc(F)ccc3[nH]2)c(O)n1` (configuration not stated) the value was -0.305%; for `Cn1ccnc1C1CCCN(C(=O)c2ccc3nccnc3c2)C1` (configuration not stated), 19.7%; for `O=C(CCCN1CCCCC1)NC(C(=O)O)c1ccc(Cl)cc1` (configuration not stated), -2.33%. The value for `CC1(c2ccccc2)CCCN(Cc2nnc(-c3cccnc3)o2)C1` (configuration not stated) was -6.64%; that for `Clc1cc(N2CCN(C3CCOCC3)CC2)nc2[nH]ccc12` was -3.96%; that for `COCc1ccc(C(=O)N2CCCN(c3ccc(F)cc3)CC2)s1` was -8.92%. Take `CCN(Cc1ccccc1)C(=O)CCN1C[C@@H](C(=O)O)[C@H](C2CC2)C1`: the cytotoxicity at 10 µM turned out to be 6.94%. With `CN(C)c1nc2c(c(NCc3nnc4n3CCCCC4)n1)CCNC2`, the cytotoxicity at 10 µM was -1.37%. The value for `O=C(O)c1cccnc1CN1CCCCC1CCc1cccs1` (configuration not stated) was 5.23%; that for `Cc1oc(-c2ccc(F)cc2)nc1CN1CCOCS1(=O)=O` was 4.57%.

With `COCCc1noc(CN2CCCC2c2c(C)nn(C)c2Cl)n1` (configuration not stated), the cytotoxicity at 10 µM is -7.71%.

Take `COc1ccc(-n2ccc(C(=O)NCCn3ccnc3)n2)cc1`: the cytotoxicity at 10 µM is -7.2%. For `Cc1nccn1-c1cc(CNC(=O)CCS(=O)(=O)C2CCCC2)ccn1` the value was -1.71%.

Regarding `CCc1cnc(CN(C(C)=O)C2CCN(CC3(O)CCCCC3)C2)o1` (configuration not stated), the cytotoxicity at 10 µM came out at 0.195%. Regarding `COCCN1CCC(CNC(=O)C2(c3ccccc3)CCOCC2)C1` (configuration not stated), the cytotoxicity at 10 µM was -5.87%.

For the compound `Cc1cnn(CCC(=O)NC2CCc3nc(C)cn3C2)c1` (configuration not stated), the cytotoxicity at 10 µM turned out to be 0.132%. As to `CC(C#N)CN(C)Cc1nc2c(cnn2C)c(=O)[nH]1` (configuration not stated), the cytotoxicity at 10 µM was -6.45%. Turning to `Cn1cc(NC(=O)N2CCC2c2ccccc2)ccc1=O` (configuration not stated), the cytotoxicity at 10 µM was -9.57%. For `CCc1nc(CNCC2CCCN2c2cccnn2)cs1` (configuration not stated) the value was -7.69%; for `CCc1noc(CN2CCC(C(=O)Nc3cnn(CC)c3)CC2)n1`, 3.43%; for `Cc1cnn(CCC(=O)N2CCN(c3ccc(C#N)cn3)CC2)c1`, -0.417%. For `Cc1ccc(OCC(=O)NS(=O)(=O)c2c(C)noc2C)cc1C`, the cytotoxicity at 10 µM is -1.96%. For `Cc1cc(C)c(CNC(=O)N(C)CC2CCCCO2)c(=O)[nH]1` (configuration not stated) the value was -8.93%. In the case of `COC1CCN(C(=O)Cc2csc(-c3ncccn3)n2)CC1`, the cytotoxicity at 10 µM was -12.6%. With `COc1cccc(C2CCCN2Cc2nc3c(cnn3C)c(=O)[nH]2)c1` (configuration not stated), the cytotoxicity at 10 µM is -4.35%. Take `COc1c(C)cnc(CN2CCCCC2Cn2nc(C)nc2C)c1C` (configuration not stated): the cytotoxicity at 10 µM is -0.627%. As for `CNC(=O)CS(=O)(=O)Cc1cc(Cl)c2c(c1)OCCCO2`, the cytotoxicity at 10 µM was -5.61%. On to `Cc1cnc(CN(C)C2CCN(Cc3nc4ccccc4n3C)C2)o1` (configuration not stated), for which the cytotoxicity at 10 µM is 2.57%. For `Cc1cc(OCC(=O)N2CCCC(c3noc(C)n3)C2)no1` (configuration not stated) the value was -0.0722%. On to `CC(Cn1cccn1)NC(=O)Cc1cccs1` (configuration not stated), for which the cytotoxicity at 10 µM worked out at 4.93%. Regarding `CCN1CCC(NC(=O)CN2CCCC2Cn2cncn2)CC1` (configuration not stated), the cytotoxicity at 10 µM was 6.54%. Regarding `Cc1nc2c(c(C)c1CC(=O)NCc1cccc(C#N)c1)c(=O)[nH]n2C`, the cytotoxicity at 10 µM was -0.722%.

In the case of `Cn1cnnc1C1CCCN(C(=O)c2cnc3ccccc3n2)C1` (configuration not stated), the cytotoxicity at 10 µM worked out at 0.577%.

As for `Cc1ccc(-c2cc(C3CCNCC3)nc(C)n2)cc1`, the cytotoxicity at 10 µM came out at 9.63%.

Consider `CCn1ccc2ccnc(CC3CN(C(=O)Cn4ccnc4C)C3)c21`, for which the cytotoxicity at 10 µM was -5.87%. For the compound `N#Cc1cnc2ccccc2c1N1CCN(CCC(=O)O)CC1`, the cytotoxicity at 10 µM is -1.28%. Regarding `c1cc2c(cc1CN1CC[C@H]3[C@H]1CCN3CC1CC1)OCO2`, the cytotoxicity at 10 µM came out at 1.67%. For the compound `Cc1nc(CNCC2Cn3nncc3CO2)cs1` (configuration not stated), the cytotoxicity at 10 µM was -93.2%. `COCc1cncc2c1CCN(C(=O)c1ccc(C#N)cc1)C2`: the cytotoxicity at 10 µM was -106%. The value for `Cn1cccc1C(=O)N1C[C@H]2CN(Cc3cccc(F)c3)C[C@H]2C1` was -1.1%; that for `O=C(NCC1CC1)C1CCC2(CCN(C(=O)c3cccnc3)CC2)O1` (configuration not stated) was 3.59%; that for `CN1CC[C@@H]2OC[C@H](C(=O)N(C)Cc3ccccn3)C[C@@H]2C1` was -98%.

In the case of `CC[C@@H]1N(Cc2ccco2)CCC[C@]12CCC(=O)N2C`, the cytotoxicity at 10 µM was -0.00736%. With `Cc1ccc(CN2CCc3[nH]nc(C(=O)N(C)C)c3C2)o1`, the cytotoxicity at 10 µM was 0.081%. With `CC(C)NC(=O)N1CCN(CCn2cccn2)c2ncccc2C1`, the cytotoxicity at 10 µM was -100%. For `Cc1ccc(CN2CC[C@H]3OCC[C@@H](C(=O)NCC4CC4)[C@@H]3C2)s1` the value was -0.53%; for `O=C(c1cc(C2CC2)no1)N1C[C@@H]2CC[C@H]1CN(Cc1ccccn1)C2`, 2.21%.
